Rows were chosen to be rich in hits. Some 8.7% of all compounds tested hit in one or more screens of this group.
Cav32 inh: inhibitors of human Cav3.2 T-type calcium channel; O95180; Cav3.2-expressing cells, Fluo-4 calcium fluorescence FDSS; active compounds read low; B-score at 10 µM; 100,000 tested, 4% active;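 active means single-dose well whose peak fluorescence ratio is a statistical outlier from its plate by either plate-standardised score or position-corrected B-score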
PTK2B oligo ant: Pyk2 (human) oligomerization antagonism; Q14289; Q293 cells, Pyk2 FERM NanoBiT luminescence; active compounds read low; z-score (the deposit names both 25 µM and 10 µM); 99,000 tested, 0.83% active;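 active means Z-score of -3 or lower, scaled per plate to the spread of control and sample wells; inactive means z-score above -3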;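 further: negative z-score means lost luminescence so less FERM oligomerization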
PostGolgi ctrl: yeast control strain growth, post-Golgi counter-screen | 98,000 tested, 5% active | AID 738 | inhibition, % at 10 µM | efflux-deficient yeast background strain, growth absorbance A615, 16 h
PostGolgi yeast: growth inhibition of a yeast mutant, post-Golgi transport screen | 98,000 tested, 0.9% active | inhibition, % at 10 µM | post-Golgi transport phenotypic cell assay | AID 739;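 further: yeast cells grown in 1536-well plates; yeast grown about 18 h at 30C before absorbance read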
Ecoli WT expand: blocks growth of wild type E. coli BW25113. AID 710. growth inhibition, % at 100 µM. OD600 absorbance. 98,000 tested, 0.15% active;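 active means growth inhibition above about 50% at one test dose, limit read from the data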;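 further: growth measured after 20 h incubation at 37 °C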
Ecoli tolC: blocks growth of E. coli BW25113 tolC mutant; 65,000 tested, 2.2% active; growth inhibition, % at 10 µM (by protocol); OD615;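 active means growth inhibition at or above a cutoff equal to the mean over every tested compound plus 3 SD, cut at about 60% in these data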;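 further: growth measured after 20 h incubation at 37 °C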
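Test system – E. coli BW25113 ΔtolC::kan, tolC deletion mutant strain · Detection – OD at 615 nm · Buffer or medium – LB with kanamycin 50 µg/mL · Times – 20 h compound exposure of bacteria at 37 °C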
Numbers without * were called inactive; x = not tested or not shown. Unless noted, no stated cut-off is given here; in the data, active means inhibition above about 30%; inactive means the rest.

SMILES	Cav32 inh	PTK2B oligo ant	PostGolgi ctrl	PostGolgi yeast	Ecoli WT expand	Ecoli tolC
COc1ccc(NC(=O)CN(c2cc(C)cc(C)c2)S(=O)(=O)c2c(C)n[nH]c2C)cc1	-0.46	x	19	-13	-3	-2
O=[N+]([O-])c1nn(-c2ccc3c(c2)OCCO3)n(O)c1=NC1CCCCC1	-1.6	-2.7	16	1	-1	x
CCS(=O)(=O)c1ccc2oc(SCC(=O)NC34CC5CC(CC(C5)C3)C4)nc2c1	-7.2*	-0.47	16	-4	3	x
Cc1nc(-c2ccccc2)sc1C(=O)CSc1ccc(F)cc1	-0.42	-0.1	13	-1	-3	x
CCCN(CC(=O)c1cc(C)n(C)c1C)S(=O)(=O)c1cccc(C(F)(F)F)c1	-4.4*	0.03	-7	12	5	49
CCCCNC(=O)NS(=O)(=O)c1ccc(C(=O)OC(C)C)o1	1.4	-0.02	10	3	1	17
O=C(O)c1ccc(Br)c(S(=O)(=O)N2CCCC2)c1	-0.19	-0.18	10	12	-6	-5
COc1cc(NC(=O)CSc2nc3ccccc3cc2Cc2ccccc2)cc(OC)c1	-3	0.97	-1	7	-17	x
Oc1cccc(-c2nc3ccc4ccccc4c3c3c2CCC3)c1	-0.4	-0.95	44*	55*	-10	x
CCc1ccc(S(=O)(=O)c2n[nH]n3c2nc(=O)c2ccccc23)cc1	-0.33	-0.78	50*	1	-30	20
COc1ccc2c(c1)c1nnc(SC)nc1n2C	1.2	-0.44	87*	58*	-3	5
COc1ccc(CCNC(=O)COc2ccc(S(=O)(=O)N3CCOCC3)cc2)cc1	-0.066	0.39	-3	-4	3	-10
Cc1oc2c(c1C(=O)NC(Cc1c[nH]c3ccccc13)C(=O)O)CCCC2 (stereo not drawn)	0.49	0.08	-3	-8	0	18
CCOC(=O)c1c(N2CCCCC2)c2ccccc2[nH]c1=O	0.13	-0.69	11	4	4	x
Clc1ccc(CSc2nnc(-c3ccccn3)n2Cc2ccco2)c(Cl)c1	-1.4	-2.2	52*	4	-9	43
CC(C)(C)C1CCC2(CC1)C(C#N)=C(SCC(=O)NC1CCCCC1)NC(=O)C2C#N (stereo not drawn)	-4.2*	-1.2	24	2	2	75*
CC1CCN(S(=O)(=O)c2ccc3ncn(CC(=O)N(C)Cc4ccccc4)c(=O)c3c2)CC1	-4.6*	0.16	7	0	-13	11
CC(NC(=O)C(Cc1ccccc1)N1C(=O)C2C3CCC(C3)C2C1=O)c1ccccc1 (stereo not drawn)	-0.0052	-0.86	32*	-1	-6	x
CCCC1CC(C)(C(=O)CSc2n[nH]c(-c3ccccc3)n2)OC1=O (stereo not drawn)	-0.67	0.86	3	-9	-4	x
COc1ccc(N(C(=O)Cn2nnc3ccccc32)C(C(=O)NCc2ccco2)c2cccnc2)cc1 (stereo not drawn)	0.0035	-0.52	-3	2	-3	-11
COc1cc(-c2nnc(SCC(=O)c3ccccc3)o2)cc(OC)c1OC	-0.64	-0.29	-6	5	-10	41
O=C(CCSc1ccccc1)NCCN1CCOCC1	0.086	-0.43	39*	-4	9	-13
Cc1ccc([N+](=O)[O-])cc1NC(=O)CN(C(=O)c1ccc(Cl)cc1)C1CCCCC1	-9.4*	-0.96	25	-12	-3	x
O=C(CSc1ncc(-c2ccc(F)cc2)n1Cc1ccco1)Nc1ccc2c(c1)OCO2	-4.8*	0.17	31*	19	2	70*
CCOC(=O)c1c(C=O)c(C)n(Cc2ccc(Cl)cc2)c1C	-2.3	-3.2*	42*	3	12	x
SMILES	Cav32 inh	PTK2B oligo ant	PostGolgi ctrl	PostGolgi yeast	Ecoli WT expand	Ecoli tolC
Cc1cccc(N(CC(=O)Nc2ccc(F)cc2)S(C)(=O)=O)c1	-0.16	-0.71	3	4	-3	x
O=C(NCc1ccccc1)C(c1ccccc1)N(Cc1cccs1)C(=O)c1cnccn1 (stereo not drawn)	-0.54	-1.9	40*	-3	-6	x
COc1ccc(-c2nc(-c3ccccc3)nc(N3CCN(C)CC3)c2C#N)cc1	0.43	-2	33*	-3	-5	x
Cc1ccc(-c2csc(N(CC3CCCO3)C(=O)c3ccco3)n2)cc1 (stereo not drawn)	x	x	x	x	x	67*
O=C(C1CCN(S(=O)(=O)N2CCOCC2)CC1)N1CCOCC1	0.32	0.01	31*	0	-7	-20
CC1CCN(c2ccc3c(c2)S(=O)(=O)c2ccccc2C3=O)CC1	-2.2	x	x	x	x	x
O=C(COc1ncnc2scc(-c3ccccc3)c12)NC1CCCc2ccccc21 (stereo not drawn)	x	1.3	x	x	x	x
Cc1ccc(N(CC(O)CN2CCOCC2)S(=O)(=O)c2ccc3ccccc3c2)cc1 (stereo not drawn)	0.15	-0.72	19	-2	5	13
CC1CC(C)CN(C(=O)CSc2nnc(-c3ccc(Cl)s3)o2)C1 (stereo not drawn)	-3.4*	x	3	7	-2	71*
CCOC(=O)C1=C(SCC(=O)Nc2ccccc2)NC(=O)C(C#N)C12CCCCC2 (stereo not drawn)	-4.1*	-1.9	0	-3	0	48
CC(C)(C)c1cc(C(=O)O)nn1-c1ccccc1	0.18	0.34	-9	-1	-6	-5
COc1ccc(C2c3c(oc4c(C)cc(C)cc4c3=O)C(=O)N2Cc2cccnc2)cc1OC (stereo not drawn)	x	x	x	x	x	-20
COc1ccc(-n2c(=O)c3c4c(sc3n3c(C)nnc23)CC(C)CC4)cc1 (stereo not drawn)	x	x	x	x	x	9
COc1ccc(N2CCN(C(c3cccc(OC)c3OC)c3nnnn3C3CCCC3)CC2)cc1 (stereo not drawn)	-5.4*	-2.6	10	3	-9	3
Cc1c(/C=N/NC(=O)c2cc(=O)[nH]c(=O)[nH]2)c2ccccn2c1C(=O)c1ccccc1	-0.72	-1.6	-7	-9	-1	x
O=C1OC(Cc2ccccn2)C(=O)C1=C1SCCS1 (stereo not drawn)	x	0.18	x	x	x	x
Cc1nc2c(-c3ccc(F)cc3)c(C)nn2c(C)c1CCC(=O)N1CCN(c2ccc(F)cc2)CC1	-6.2*	x	26	-13	-6	x
COc1ccc(OC2C(=O)N(Cc3ccc4c(c3)OCO4)C2c2cccs2)cc1 (stereo not drawn)	1.4	-1.8	24	-1	-16	x
Cc1cc(Br)c(Cl)cc1NC(=O)CN1C(=O)C2C3CC(c4ccccc4)C(C3)C2C1=O (stereo not drawn)	x	-0.46	x	x	x	x
COC(=O)Nc1ccc(S(=O)(=O)Nc2ccc(C)cc2)cc1	0.0094	x	37*	39*	0	x
CCOc1ccccc1C(=O)N1CCN(C(c2ccccc2)c2ccccc2)CC1	-4.7*	0.05	28	7	10	x
COC(=O)CNc1nc(-c2cccnc2)nc2ccccc12	0.84	-1.8	12	0	1	19
Cc1ccccc1NS(=O)(=O)c1ccc(NC(=O)CSCc2ccc(Br)cc2)cc1	-0.67	-2.4	91*	96*	-15	x
Cc1cc(N=Cc2c(O)n(-c3ccc4c(c3)OCO4)c(=O)c3ccccc23)ccn1	0.039	-0.61	30*	0	-1	-4

Bioassay records as filed in PubChem BioAssay.
